Data taken from ChEMBL document CHEMBL1121813, “Dihydrochalcone sweeteners. A study of the atypical temporal phenomena” (1981).

Assays:
[1] = species on record: Homo sapiens; assay: Number of taste judgments per compound; type: functional
[2] = species on record: Homo sapiens; assay: Other taste character at a concentration of 252 ppm (mean value); type: functional
Summary of the method: (§1)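 Trained human sensory panel (Swartz method) tasted dilute aqueous solutions of the compounds, which had to be ≥95 weight percent pure and free of mutagenicity and toxicity. Taste character is reported as the mean value with 2S_m limits. Data deviating excessively at the 95% confidence level were rejected by the t-value method.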

[3] = species on record: Homo sapiens; assay: Sweet / Bitter character at a concentration of 252 ppm (mean value); 6/94; type: functional
[4] = species on record: Homo sapiens; assay: Bitter character at a concentration of 252 ppm (mean value); type: functional
Summary of the method: (§2)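 Trained human panel tasted aqueous solutions. Each judge reported whether there was an aftertaste and its character (sweet, bitter or bitter-sweet). The value is the percentage of judgments reporting a bitter aftertaste.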

[5] = species on record: Homo sapiens; assay: Sweet character at a concentration of 252 ppm (mean value); type: functional; summary of the method: as §1
[6] = species on record: Homo sapiens; assay: Percentage of judgments reporting an aftertaste at a concentration of 252 ppm and character thereof; type: functional
Summary of the method: (§3)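 Trained judges tasted aqueous solutions of the compounds, which had to be ≥95 weight percent pure and to have passed mutagenicity and single oral dose toxicity screening. The value is the percentage of panel judgments reporting an aftertaste. Where given, its character is recorded as sweet, bitter or bitter-sweet.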

[7] = species on record: Homo sapiens; assay: Sour character at a concentration of 252 ppm (mean value); type: functional; summary of the method: as §1
[8] = species on record: Homo sapiens; assay: Experimentally determined perceived intensity of compound at a concentration of 252 ppm (mean value); type: functional
Summary of the method: (§4)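 Trained human sensory panel of judges tasted aqueous solutions of the compound. Samples had to be ≥95 weight % pure (HPLC, proton titration, Karl Fischer), non-mutagenic in five Salmonella typhimurium strains with and without microsomal activation, and non-toxic in a single-oral-dose mouse test. Perceived intensity (Ip) was read from time–intensity curves at 4- or 6-s intervals and averaged. Outliers at the 95% level were rejected by t-value. Values reported as mean (2Sm).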

[9] = species on record: Homo sapiens; assay: Intensity calculated on a weight basis relative to an 85500 ppm sucrose solution at a concentration of 252 ppm (mean value); type: functional
Summary of the method: (§5)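 Trained human panel tasted aqueous solutions of purity-checked (≥95 weight percent) compounds cleared for mutagenicity and mouse oral toxicity. Weight-basis intensity I_w = perceived intensity × (85500 ppm sucrose / compound concentration in ppm). The mean is reported with 2S_m limits; data deviating excessively at 95% confidence were rejected by the t-value method.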

[10] = species on record: Homo sapiens; assay: Intensity calculated on a molar basis relative to a 0.25 M sucrose solution at a concentration of 252 ppm (mean value); type: functional
Summary of the method: (§6)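 Trained human judges tasted aqueous solutions of the test compound; compounds were first required to be ≥95 weight percent pure and free of mutagenicity (five Salmonella typhimurium strains, ± microsomal activation) and of single oral dose mouse toxicity. Molar intensity I_m = perceived intensity × (0.25 M sucrose / compound molar concentration). The mean is reported with 2S_m limits; outliers were rejected at 95% confidence by t-value.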

[11] = species on record: Homo sapiens; assay: Salty character at a concentration of 252 ppm (mean value); type: functional; summary of the method: as §1
[12] = species on record: Homo sapiens; assay: Percentage of judgments reporting an aftertaste at a concentration of 2000 ppm and character thereof; type: functional; summary of the method: as §3
[13] = species on record: Homo sapiens; assay: Experimentally determined perceived intensity of compound at a concentration of 2000 ppm (mean value); type: functional; summary of the method: as §4
[14] = species on record: Homo sapiens; assay: Other taste character at a concentration of 90 ppm (mean value); type: functional; summary of the method: as §1
[15] = species on record: Homo sapiens; assay: Bitter character at a concentration of 90 ppm (mean value); type: functional; summary of the method: as §2
[16] = species on record: Homo sapiens; assay: Salty character at a concentration of 90 ppm (mean value); type: functional
[17] = species on record: Homo sapiens; assay: Percentage of judgments reporting an aftertaste at a concentration of 90 ppm and character thereof; type: functional
[18] = species on record: Homo sapiens; assay: Sweet character at a concentration of 90 ppm (mean value); type: functional
[19] = species on record: Homo sapiens; assay: Intensity calculated on a molar basis relative to a 0.25 M sucrose solution at a concentration of 90 ppm (mean value); type: functional; summary of the method: as §6
[20] = species on record: Homo sapiens; assay: Sour character at a concentration of 90 ppm (mean value); type: functional
[21] = species on record: Homo sapiens; assay: Sweet / Bitter character at a concentration of 90 ppm (mean value); 91/9
[22] = species on record: Homo sapiens; assay: Experimentally determined perceived intensity of compound at a concentration of 90 ppm (mean value); type: functional; summary of the method: as §4
[23] = species on record: Homo sapiens; assay: Intensity calculated on a weight basis relative to an 85500 ppm sucrose solution at a concentration of 90 ppm (mean value); type: functional; summary of the method: as §5
[24] = species on record: Homo sapiens; assay: Sour character at a concentration of 1090 ppm (mean value); type: functional
[25] = species on record: Homo sapiens; assay: Intensity calculated on a weight basis relative to an 85500 ppm sucrose solution at a concentration of 1090 ppm (mean value); type: functional; summary of the method: as §5
[26] = species on record: Homo sapiens; assay: Bitter character at a concentration of 1090 ppm (mean value); type: functional; summary of the method: as §2
[27] = species on record: Homo sapiens; assay: Sweet character at a concentration of 1090 ppm (mean value); type: functional
[28] = species on record: Homo sapiens; assay: Intensity calculated on a molar basis relative to a 0.25 M sucrose solution at a concentration of 1090 ppm (mean value); type: functional; summary of the method: as §6
[29] = species on record: Homo sapiens; assay: Experimentally determined perceived intensity of compound at a concentration of 1090 ppm (mean value); type: functional; summary of the method: as §4
[30] = species on record: Homo sapiens; assay: Salty character at a concentration of 1090 ppm (mean value); type: functional
[31] = species on record: Homo sapiens; assay: Sweet / Bitter character at a concentration of 1090 ppm (mean value); type: functional
[32] = species on record: Homo sapiens; assay: Percentage of judgments reporting an aftertaste at a concentration of 1090 ppm; type: functional; summary of the method: as §3
[33] = species on record: Homo sapiens; assay: Other taste character at a concentration of 1090 ppm (mean value); type: functional
Summary of the method: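 Trained human panel tasted aqueous solutions of each compound. Aftertaste is scored as the percentage of judgments reporting one, with its character coded sweet (s), bitter (b) or bitter-sweet (bs).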

[34] = species on record: Homo sapiens; assay: Experimentally determined perceived intensity of compound at a concentration of 690 ppm (mean value); type: functional; summary of the method: as §4
[35] = species on record: Homo sapiens; assay: Sour character at a concentration of 250 ppm (mean value); type: functional; summary of the method: as §1
[36] = species on record: Homo sapiens; assay: Bitter character at a concentration of 250 ppm (mean value); type: functional; summary of the method: as §2
[37] = species on record: Homo sapiens; assay: Salty character at a concentration of 250 ppm (mean value); type: functional; summary of the method: as §1
[38] = species on record: Homo sapiens; assay: Experimentally determined perceived intensity of compound at a concentration of 250 ppm (mean value); type: functional; summary of the method: as §4
[39] = species on record: Homo sapiens; assay: Percentage of judgments reporting an aftertaste at a concentration of 250 ppm and character thereof; type: functional; summary of the method: as §3
[40] = species on record: Homo sapiens; assay: Sweet character at a concentration of 250 ppm (mean value); type: functional; summary of the method: as §1
[41] = species on record: Homo sapiens; assay: Intensity calculated on a weight basis relative to an 85500 ppm sucrose solution at a concentration of 250 ppm (mean value); type: functional; summary of the method: as §5
[42] = species on record: Homo sapiens; assay: Intensity calculated on a molar basis relative to a 0.25 M sucrose solution at a concentration of 250 ppm (mean value); type: functional; summary of the method: as §6
[43] = species on record: Homo sapiens; assay: Other taste character at a concentration of 250 ppm (mean value); type: functional; summary of the method: as §1
[44] = species on record: Homo sapiens; assay: Sweet / Bitter character at a concentration of 250 ppm (mean value); 69/31; type: functional

COc1ccc(CCC(=O)c2c(O)cc(OCC(=O)[O-])cc2O)cc1N.[Na+]
Judgments [1]: 12 | Taste character [2]: 15 | Taste character [3]: 6 | Taste character [4]: 79 | Taste character [5]: 5 | Judgments [6]: 58 | Taste character [7]: 0 | IP [8]: 0.08 | IW [9]: 200 | IM [10]: 230 | Taste character [11]: 1

COc1ccc(CCC(=N)c2c(O)cc(OCC(=O)[O-])cc2O)cc1O.[Na+]
Judgments [12]: 0 | Judgments [1]: 1 | IP [13]: 0

COc1ccc(CCC(=O)c2c(O)cc(O)cc2O)cc1O
Judgments [1]: 10 | Taste character [14]: 4 | Taste character [15]: 8 | Taste character [16]: 5 | Judgments [17]: 70 | Taste character [18]: 83 | IM [19]: 750 | Taste character [20]: 0 | Taste character [21]: 91 | IP [22]: 0.89 | IW [23]: 850

COc1ccc(C2CC(=O)c3c(O)cc(OCCCS(=O)(=O)[O-])cc3O2)cc1O.[K+] (stereo unspecified)
Taste character [24]: 0 | IW [25]: 40 | Judgments [1]: 1 | Taste character [26]: 25 | Taste character [27]: 75 | IM [28]: 50 | IP [29]: 0.5 | Taste character [30]: 0 | Taste character [31]: 75 | Judgments [32]: 0 | Taste character [33]: 0

COc1ccc(/C=C/C(=O)c2c(O)cc(OCC(=O)[O-])cc2O)cc1O.[Na+]
Judgments [1]: 1 | IP [34]: 0

COc1ccc(/C=C/C(=O)c2ccc(OCC(=O)[O-])cc2O)cc1O.[Na+]
Judgments [1]: 1 | IP [13]: 0

COc1ccc(CCC(=O)c2c(O)cc(OC(CCCO)C(=O)[O-])cc2O)cc1O.[Na+] (stereo unspecified)
Judgments [1]: 4 | Taste character [35]: 0 | Taste character [36]: 31 | Taste character [37]: 0 | IP [38]: 0.1 | Judgments [39]: 0 | Taste character [40]: 69 | IW [41]: 34 | IM [42]: 43 | Taste character [43]: 0 | Taste character [44]: 69
